Reference: ChEMBL document CHEMBL2424590, “4-[18F]Fluoro-m-hydroxyphenethylguanidine: a radiopharmaceutical for quantifying regional cardiac sympathetic nerve density with positron emission tomography” (J Med Chem, 2013)

How the values were obtained:
Blood [1] = assay: Biodistribution in Sprague-Dawley rat blood at 20 to 120 uCi, iv after 60 mins by gamma counting analysis; assay type: ADME, organism-based; settings: in vivo, 1 h
In short: (§1)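 Sprague-Dawley rats (280–330 g), 2 male and 2 female per time point (5, 30, 60, 120 min), under light isoflurane, received a tail-vein bolus of 20–120 μCi tracer in 0.05–0.10 mL isotonic 60 mM sodium phosphate, pH 5.4. Tissues were weighed and gamma-counted. Decay-corrected dpm/g was normalized to injected dpm per kg body weight (%ID·kg/g).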

Rattus norvegicus [2] = assay: Biodistribution in Sprague-Dawley rat eyeballs at 20 to 120 uCi, iv after 120 mins by gamma counting analysis; assay type: ADME, organism-based, Eyeball of camera-type eye; settings: in vivo, 2 h; in short: as §1
Kidney = assay: Biodistribution in Sprague-Dawley rat kidney at 20 to 120 uCi, iv after 120 mins by gamma counting analysis; assay type: ADME, organism-based; settings: in vivo, 2 h; in short: as §1
Heart = assay: Biodistribution in Sprague-Dawley rat heart at 20 to 120 uCi, iv after 30 mins by gamma counting analysis; assay type: ADME, organism-based; settings: in vivo, 0.5 h; in short: as §1
[3] = Drug uptake in rhesus macaque monkey myocardium at 0.1 mCi by compartmental modeling analysis; assay type: ADME, tissue-based, Macaca mulatta
In short: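 Same monkey for all studies. Desipramine (0.010, 0.0316, 0.10 or 1.0 mg/kg; n = 1 each) in 2.0 mL saline infused i.v. over 20 min, with tracer injected 10 min after the infusion ended; 4 control studies. ROIs on myocardium and basal LV blood pool drawn on summed final four frames. Cp(t) derived from Cwb(t) × intact fraction × Cp/Cwb. Ki from compartmental modelling and Kp as Patlak slope, fitted against DMI dose to a variable-slope sigmoidal model.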

Brain [4] = assay: Biodistribution in Sprague-Dawley rat brain at 20 to 120 uCi, iv after 30 mins by gamma counting analysis; assay type: ADME, organism-based; settings: in vivo, 0.5 h; in short: as §1
Nucleic Acid = assay: Ratio of drug level in heart to blood in rhesus macaque monkey at 5 to 6 mCi, iv after 90 mins by PET analysis; assay type: ADME, organism-based, Macaca mulatta; settings: other tissue, 1.5 h
Pancreas = assay: Biodistribution in Sprague-Dawley rat pancreas at 20 to 120 uCi, iv after 60 mins by gamma counting analysis; assay type: ADME, organism-based; settings: in vivo, 1 h; in short: as §1
[5] = Drug excretion in rat urinary bladder at 0.5 mCi by PET analysis; settings: in vivo
[6] = Half life in rat urinary bladder at 0.5 mCi by PET analysis; settings: in vivo
Muscle tissue = assay: Biodistribution in Sprague-Dawley rat muscle at 20 to 120 uCi, iv after 5 mins by gamma counting analysis; assay type: ADME, organism-based; settings: in vivo; in short: as §1
Rattus norvegicus [7] = assay: Biodistribution in Sprague-Dawley rat stomach at 20 to 120 uCi, iv after 60 mins by gamma counting analysis; assay type: ADME, organism-based; settings: in vivo, 1 h
In short: (§2)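 Male and female rats (2 per sex per time point, 280–330 g) under light isoflurane given tail-vein bolus of 20–120 μCi tracer in 0.05–0.10 mL isotonic 60 mM sodium phosphate, pH 5.4. Tissues sampled at 5, 30, 60 or 120 min, weighed and gamma-counted. Decay-corrected dpm per gram normalised to injected dpm and body weight, given as %ID·kg/g.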

Blood [8] = assay: Drug uptake in rhesus macaque monkey whole blood at 0.1 mCi after 10 to 85 mins by gamma counting analysis; assay type: ADME, tissue-based, Macaca mulatta
Brain [9] = assay: Biodistribution in Sprague-Dawley rat brain at 20 to 120 uCi, iv after 60 mins by gamma counting analysis; assay type: ADME, organism-based; settings: in vivo, 1 h; in short: as §1
Bone = assay: Biodistribution in Sprague-Dawley rat bone at 20 to 120 uCi, iv after 60 mins by gamma counting analysis; assay type: ADME, organism-based, Bone element; settings: in vivo, 1 h; in short: as §1
Ovary = assay: Biodistribution in Sprague-Dawley rat ovary at 20 to 120 uCi, iv after 120 mins by gamma counting analysis; assay type: ADME, organism-based, Female gonad; settings: in vivo, 2 h
In short: as §1, with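 “g)” for “g), 2 male and 2 female per time point (5, 30, 60, 120 min),”, “isoflurane” for “isoflurane,”, “Sampling was at 5, 30, 60 or 120 min. […]” for “Tissues”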

Testes = assay: Biodistribution in Sprague-Dawley rat testes at 20 to 120 uCi, iv after 30 mins by gamma counting analysis; assay type: ADME, organism-based, Testis; settings: in vivo, 0.5 h; in short: as §2
Rattus norvegicus [10] = assay: Biodistribution in Sprague-Dawley rat uterus at 20 to 120 uCi, iv after 120 mins by gamma counting analysis; assay type: ADME, organism-based; settings: in vivo, 2 h; in short: as §2
Rattus norvegicus [11] = assay: Biodistribution in Sprague-Dawley rat uterus at 20 to 120 uCi, iv after 60 mins by gamma counting analysis; assay type: ADME, organism-based; settings: in vivo, 1 h; in short: as §2
Liver = assay: Biodistribution in Sprague-Dawley rat liver at 20 to 120 uCi, iv after 60 mins by gamma counting analysis; assay type: ADME, organism-based; settings: in vivo, 1 h; in short: as §1

`N=C(N)NCCc1ccc([18F])c(O)c1` showed a Drug uptake (Blood [1]) of 0.016 % ID/g, a Drug uptake (Rattus norvegicus [2]) of 0.026 %IDKg/g and a Drug uptake (Kidney) of 0.078 %IDKg/g. For the same molecule, the Drug uptake (Heart) was 0.602 %IDKg/g, the Ki [3] was 0.341 mL/min/g and the Drug uptake (Brain [4]) was 0.003 %IDKg/g. It also gave a Ratio (Nucleic Acid) of 3, a Drug uptake (Pancreas) of 0.172 %IDKg/g and a Drug excretion [5] of 19.9 %ID. For the same molecule, the t1/2 [6] was 12 min, the Drug uptake (Muscle tissue) was 0.019 % ID/g and the Drug uptake (Rattus norvegicus [7]) was 0.115 %IDKg/g. It also gave an SUV (Blood [8]) of 3.6, a Drug uptake (Brain [9]) of 0.002 %IDKg/g and a Drug uptake (Bone) of 0.027 % ID/g. The Drug uptake (Ovary) was 0.129 %IDKg/g, the Drug uptake (Testes) was 0.01 %IDKg/g and the Drug uptake (Rattus norvegicus [10]) was 0.081 %IDKg/g. For the same molecule, the Drug uptake (Rattus norvegicus [11]) was 0.112 %IDKg/g and the Drug uptake (Liver) was 0.35 %IDKg/g.
